In the library only some 3.5% were active in any assay of this set; here they are far more common.
RGS4 pot: potentiators or activators of RGS4; B-score at 10 µM; HEK293 M3R/inducible RGS4, carbachol calcium flux Fluo4; active compounds read low; actives 0.92% (n = 310,000); AID 463111;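 active = B-score of the integrated calcium signal more than 4 SD below the library mean, with starting fluorescence not abnormally high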;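 note: negative B-score means reduced calcium response which marks RGS4 activation or potentiation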
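Test system: HEK293 cells with stable M3R and inducible RGS4; also added: carbachol at ECmax as muscarinic agonist stimulus; schedule: dye loading 30 min 37 °C, buffer rest 30 min RT; technique: kinetic calcium fluorescence imaging with Fluo4-AM dye, 2 µM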
MrgX1 antagonist: antagonists of human MrgX1 receptor; B-score at 10 µM; Q96LB2; actives 1.3% (n = 310,000); MRGX1-HEK293 calcium flux, Fluo-4, BAM8-22 antagonism; active compounds read low;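 active = calcium-response B-score plate-corrected more than 3 library SD below zero, starting fluorescence within 5 deviations, no agonist response on first addition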;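 note: peak minus trough fluorescence over baseline after final BAM8-22 challenge near maximal dose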
Target sequence (Q96LB2 whole entry, looked up): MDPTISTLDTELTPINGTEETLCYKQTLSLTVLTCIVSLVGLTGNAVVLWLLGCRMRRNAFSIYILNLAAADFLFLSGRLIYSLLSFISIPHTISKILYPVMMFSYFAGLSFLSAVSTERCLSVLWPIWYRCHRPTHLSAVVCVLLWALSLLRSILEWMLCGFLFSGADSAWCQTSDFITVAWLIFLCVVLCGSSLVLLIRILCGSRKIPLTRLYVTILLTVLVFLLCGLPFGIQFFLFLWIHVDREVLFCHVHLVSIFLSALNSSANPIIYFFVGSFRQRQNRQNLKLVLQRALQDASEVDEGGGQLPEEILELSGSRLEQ
RGS4 block: human RGS4 inhibition; P49798; HEK293 M3R/RGS4 inducible, Fluo-4 calcium flux; active compounds read high; triggered by carbachol at its EC20; B-score at 10 µM; actives 0.45% (n = 310,000); AID 463165;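 active = B-score, a plate-corrected calcium signal, over three deviations above library mean, with baseline fluorescence within five deviations of library mean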;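 note: RGS4 expression induced by doxycycline in cells with stable M3 receptor; B-score is computed from the integrated fluorescence ratio over baseline after carbachol; higher B-score means a larger calcium signal and so more RGS4 inhibition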
Target sequence (P49798 whole entry, looked up): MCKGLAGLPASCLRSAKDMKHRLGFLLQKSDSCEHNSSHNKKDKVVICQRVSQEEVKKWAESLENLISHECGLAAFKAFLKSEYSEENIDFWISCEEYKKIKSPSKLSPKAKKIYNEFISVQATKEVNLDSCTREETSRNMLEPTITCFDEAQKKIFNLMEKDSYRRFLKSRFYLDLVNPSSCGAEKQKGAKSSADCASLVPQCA
MrgX1 PAM: allosterically activates human MrgX1 receptor signaling. B-score at 10 µM. AID 588675. Q96LB2. actives 0.63% (n = 310,000). MrgX1-HEK293, Fluo-4 calcium flux, FDSS; active compounds read high;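 active = plate-corrected calcium response at least 3 library SD above typical, normal starting fluorescence, not activating the receptor alone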;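 note: compound read alongside a low EC10 to EC30 dose of BAM8-22 agonist; peak minus trough fluorescence over baseline measured at the second addition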
MrgX1 agonist: activates human MrgX1 receptor signaling. actives 0.44% (n = 310,000). MrgX1-HEK293 cells, Fluo-4 calcium fluorescence, agonist mode; active compounds read high. Q96LB2. B-score at 10 µM;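 active = calcium response B-score plate-corrected fluorescence ratio at least 3 library SD, with starting fluorescence B-score inside 5 SD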
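Test system: HEK293 cells stably expressing human MrgX1 receptor; Input: fifteen thousand cells per well; Dosing: compound delivered in addition one of three; Schedule: overnight seeding, then 1 h dark dye loading; Technique: Fluo-4 NW calcium fluorescence; Measure: B-scored fluorescence response ratio; Controls: positive and negative controls per plate.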
Each line names hits and unclear results; the compound was inactive in the other large screens.

CC(/C=N/n1c(-c2ccccc2)n[nH]c1=S)=C\c1ccco1	RGS4 pot -7.2
Cc1cc(C)c(OCC(=O)OCC(=O)N(C)C2CCS(=O)(=O)C2)c(C)c1 (centres undefined)	none
c1cnc(N2CC[N+]3(CCCC3)CC2)nc1	RGS4 pot -7.7
O=c1c2ccccc2nc(-c2ccc(Cl)c(Cl)c2)n1O	MrgX1 agonist 35
CN1CCN(NC(=O)c2ccc(Cl)s2)CC1	none
CCOC(=O)CN1C(=O)CC(c2ccc([N+](=O)[O-])cc2)C1=O (centres undefined)	none
CCN1CCN(Cc2c(O)ccc3c2O/C(=C\c2ccccc2)C3=O)CC1	RGS4 pot -8.3
CCNCCC(=O)N1c2ccccc2Sc2ccc(C(F)(F)F)cc21	RGS4 pot -7.9, MrgX1 agonist 31
COc1ccc(Cl)cc1NC(=O)C/C(C)=N/NC(=O)COc1ccc(C)cc1	none
Cc1ccc(CNC(=O)c2oc3ccc(S(=O)(=O)N4CCC5(CC4)OCCO5)cc3c2C)cc1	RGS4 pot -8.4
CCSCc1nnc(SCC(=O)Nc2nccs2)n1CC	none
CCOC(=O)c1ccc(Nc2ncccc2[N+](=O)[O-])cc1	MrgX1 antagonist -5.8
COc1ccc(CNC(=O)CN(C(=O)c2snc(C(N)=O)c2N)c2ccc(OC)c(OC)c2)cc1	none
O=C(Nc1cccc(-c2nc3ccccc3s2)c1)c1cc(-n2cnnc2)ccc1Cl	RGS4 pot -8.3
CCOCCCn1c(=S)[nH]c2cc(C(=O)NC3CCCC(C)C3C)ccc2c1=O (centres undefined)	none
O=Nc1c(-c2ccccc2)cc2ccccn12	none
O=C(Nc1ccccc1O)c1ccccc1O	MrgX1 antagonist -5.84
CCN(c1cccc2ccccc12)S(=O)(=O)c1ccc(Cl)nc1	none
CSc1sccc1/C=C(/C#N)C(=O)c1ccco1	MrgX1 agonist 37
O=C(c1ccc(-n2cnnn2)cc1)N1CCCCC1	none
O=C(C1CCC(=O)N1Cc1ccccc1Cl)N1CCN(c2cccc(Cl)c2)CC1 (centres undefined)	none
Cc1c(C)c(C)c(CO/N=C/c2cccs2)c(C)c1C	MrgX1 PAM 8.16
CC(CCc1ccccc1)NC(=O)C1CCN(S(=O)(=O)c2cnc[nH]2)CC1 (centres undefined)	none
O=C(c1ccccc1)c1c2c(cc3sc4ccccc4[n+]13)-c1cccc3cccc-2c13	MrgX1 antagonist -8.8 (no result: RGS4 pot, RGS4 block)
CCn1c(-c2ccccc2Cl)nn(CC(=O)NCCc2ccccc2)c1=S	MrgX1 PAM 12
Cc1ccc(N(C(=O)Cc2cccs2)C(C(=O)NC2CCCCC2)c2ccccn2)cc1C (centres undefined)	MrgX1 PAM 10
Cc1cccc(C(=O)NNC(=O)CCC(=O)Nc2cccc(Cl)c2C)c1	MrgX1 antagonist -6.94
CC(C)(O)C#Cc1ccc(CN2CCC(n3nccc3NC(=O)C3CC3)CC2)cc1	none
COc1ccccc1-n1c2c(cc(C(=O)N3CCC(C)CC3)c1=O)C(=O)CC(C)(C)C2	MrgX1 PAM 8.6
O=C(Nc1ccccc1)c1ccc(=O)n(Cc2ccc(F)c(F)c2)c1	none
O=C(COC(=O)c1ccc(-c2ccc([N+](=O)[O-])cc2)o1)NC(=O)NC12CC3CC(CC(C3)C1)C2	none
OC1(c2ccc(Br)cc2)CN(c2ccccc2)C2=[N+]1CCS2 (centres undefined)	none
COc1cc(CNc2ccc(C(=O)O)cc2)cc(Br)c1OCC(=O)NC(C)(C)C	MrgX1 antagonist -5.3
Cc1cccc(NC(=S)NC2CC3CCCC(C2)N3Cc2ccccc2)c1C (centres undefined)	none
O=[N+]([O-])c1cc(-c2nnc(Nc3ccccc3)c3ccccc23)ccc1N1CCOCC1	none
COc1ccc(/C=C2\SC(=S)N(C(C(=O)O)c3ccccc3)C2=O)c(OC)c1 (centres undefined)	MrgX1 antagonist -5.2
CC(=O)N1CCN(S(=O)(=O)c2cccc(C(=O)N(Cc3ccccc3)c3cccc(C)c3)c2)CC1	none
CCn1c(/C=C/c2cc[n+](C)cc2)nc2ccccc21	MrgX1 antagonist -5.9
Nn1c(SCC(=O)Nc2ccc(S(=O)(=O)N3CCCC3)cc2)nnc1C(F)(F)F	none
CCCN1CCN(c2nc(-c3cccs3)nc3ccccc23)CC1	none
CCOc1ccccc1NC(=O)C(Sc1ccccc1)c1ccccc1 (centres undefined)	RGS4 pot -7.3, MrgX1 antagonist -5
CCOc1ccc(C(C)=O)cc1Cc1c(O)nc(N)[nH]c1=O	MrgX1 antagonist -5.2
O=C1/C(=C/C=C/c2ccco2)SC(=S)N1NS(=O)(=O)c1ccccc1	MrgX1 PAM 7.9 (no result: RGS4 pot, RGS4 block)
CCN(C(=O)CN1C(=O)COc2ccc(S(=O)(=O)N3CCCCCC3)cc21)c1cccc(C)c1	MrgX1 agonist 38
O=C(NC1CCCCC1)C(c1ccccc1)N(C(=O)c1csnn1)C1CCCC1 (centres undefined)	none
Cc1ccc(-n2nc3c(=O)n(CC(=O)NCc4ccccn4)nc(C)c3c2C)cc1	none
COc1cccc(-c2nnc(NC(=O)c3ccc(S(=O)(=O)N4CCOCC4)cc3)o2)c1	none
O=C(N/N=C/c1cn(-c2cccs2)nc1-c1ccccc1)c1ccccc1O	MrgX1 antagonist -8.3
O=C1NC(=S)S/C1=C\c1ccc2ccccc2c1	MrgX1 antagonist -4.9
CC(C)=CCc1c2c(c3occ(-c4ccc(O)cc4)c(=O)c3c1O)C=CC(C)(C)O2	none
O=C(NCCN1C(=O)S/C(=C\c2ccccc2F)C1=O)C1CCN(S(=O)(=O)c2cccs2)CC1	MrgX1 antagonist -8.9
OCCC1CN(Cc2ccccc2-c2ccco2)CCN1Cc1ccccc1 (centres undefined)	none
COc1ccc(CCNc2oc(COc3ccc(Br)cc3)nc2C#N)cc1OC	RGS4 pot -7.5
Cc1ccc2cc(/C=N/NC(=O)c3ccc(F)cc3)c(Cl)nc2c1	none
COc1ccccc1NC(=O)Nc1nc(CC(=O)NCc2c(F)cccc2F)cs1	none
COc1ccc(NC(=S)N2CCC(NC(=O)c3cccc(C)c3)CC2)cc1	none
Cc1ccc(NC(=O)C(=O)NCc2ccncc2)cc1	none
CC(C)C(=O)c1ccc(O)c(O)c1	none
FC(F)(F)c1cc(CCN2C(=S)NC[C@@H]2CC2CCCCC2)cc(C(F)(F)F)c1	RGS4 pot -9.8
Cc1cc2c(=O)oc(-c3ccc(F)cc3)nc2s1	MrgX1 antagonist -23

Bioassay records deposited in PubChem BioAssay by Johns Hopkins Ion Channel Center.
